We go through eight molecules from article PMC2606940 (The Journal of General Physiology, 2009).

Residue numbers refer to the chain shown, from its start. Structures can show the parent of a compound that is named as a salt.

One test has as its target T1, CLC-0 E166A mutant (Torpedo marmorata, UniProt P21564, C212S/E166A).
T1 sequence (P21564 1-805 E166A/C212S): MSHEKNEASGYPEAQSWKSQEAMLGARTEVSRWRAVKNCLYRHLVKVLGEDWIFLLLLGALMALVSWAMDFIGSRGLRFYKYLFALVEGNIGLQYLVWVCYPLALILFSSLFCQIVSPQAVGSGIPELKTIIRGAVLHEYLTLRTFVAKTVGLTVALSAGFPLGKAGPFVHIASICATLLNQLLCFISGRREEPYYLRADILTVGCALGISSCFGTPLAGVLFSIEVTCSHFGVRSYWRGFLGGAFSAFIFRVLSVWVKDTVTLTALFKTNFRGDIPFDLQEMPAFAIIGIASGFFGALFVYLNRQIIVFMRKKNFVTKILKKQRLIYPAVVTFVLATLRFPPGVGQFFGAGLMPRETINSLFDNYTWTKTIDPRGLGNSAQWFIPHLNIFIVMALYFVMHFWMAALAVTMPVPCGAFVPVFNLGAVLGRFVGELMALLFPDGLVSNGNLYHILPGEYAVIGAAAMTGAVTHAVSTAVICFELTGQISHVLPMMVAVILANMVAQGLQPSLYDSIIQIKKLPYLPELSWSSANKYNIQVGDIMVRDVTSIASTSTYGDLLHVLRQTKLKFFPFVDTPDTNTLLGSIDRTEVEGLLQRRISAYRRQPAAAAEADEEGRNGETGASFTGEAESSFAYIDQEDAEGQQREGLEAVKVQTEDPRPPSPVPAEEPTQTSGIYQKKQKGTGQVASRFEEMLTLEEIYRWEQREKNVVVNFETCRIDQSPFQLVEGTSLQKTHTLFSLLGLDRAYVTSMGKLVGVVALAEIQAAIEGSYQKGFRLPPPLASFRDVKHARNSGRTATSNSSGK
Type of test: cell-based. The settings on record: for K1/2 (range in words): −140 mV (Fig. 10 C). The gist of the method:
(§1)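 HEK293 cells expressed C212S-background CLC-0 mutants and were recorded 1–3 d post-transfection as inside-out patches in symmetrical 130 mM NaCl, 10 mM HEPES, pH 7.4. CPA, fatty acids or alkyl sulfates flowed continuously on the cytoplasmic side. C10–C12 compounds were diluted into bath solution from 10 mM DMSO stocks. Test steps ran from +80 to −160 mV after a +80 mV prepulse. Steady-state current was normalized to the mean of pre- and post-blocker controls, and a Langmuir K1/2 was taken at each voltage from ~4–6 patches.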

The next test concerns the target T2, CLC-0 E166Q mutant (Torpedo marmorata, UniProt P21564, C212S/E166Q).
T2 sequence (P21564 1-805 E166Q/C212S): T1 sequence (P21564 1-805 E166A/C212S) with A166Q
Type of test: cell-based. The settings on record: 5 μM SDS. The gist of the method:
as §1

For the molecule `CCCCCCCCCCCC(=O)O` [dodecanoate], at CLC-0 E166A mutant, the “K1/2 (range in words)” value is listed as “low μM range”.

As to `CCCCCCCCCCCCOS(=O)(=O)O` [SDS, dodecyl sulfate], the effect on current entry on CLC-0 E166Q mutant was “very limited effect”. For the same molecule, the “blocking affinity (in words)” value on CLC-0 E166A mutant is recorded as “high affinity”. The molecule also came in with a block of current at CLC-0 E166A mutant (5 μM SDS, −160 mV) of around 50%.

Take `CCC(=O)O` [propionate]: on CLC-0 E166A mutant, the “K1/2 (range in words)” value is on record as “mM range”.

On to `CCCC(=O)O` [butyrate], for which, at CLC-0 E166A mutant, the “K1/2 (range in words)” value is “mM range”.

As for `CCCCCCCCO` [Octanol], on CLC-0 E166A mutant, the “blocking affinity (in words)” value is recorded as “low affinity” and the “voltage dependence of the block” value is “no voltage dependence”.

With `CS(=O)(=O)SCCCCCS(=O)(=O)O` [5-sulfonatopentyl MTS], at CLC-0 E166A mutant, the “blocking affinity (in words)” value is “lower affinities than that observed with SDS”.

Consider `CS(=O)(=O)SCCS(=O)(=O)O` [2-sulfonatoethyl MTS], for which the “blocking affinity (in words)” value at CLC-0 E166A mutant is reported as “lower affinities than that observed with SDS”.

Take `CCCCCCCCCC(=O)O` [decanoate]: the “K1/2 (range in words)” value on CLC-0 E166A mutant is on record as “low μM range”.
